Experiment [1] addresses Adenosine receptors; A1 & A3 (Homo sapiens) (UniProt P30542+P0DMS8). The experiment is described as follows: Selectivity ratio (hA1/hA3). Type of experiment: protein assay.
Experiment [2] deals with Adenosine receptors; A2b & A3 (Homo sapiens) (UniProt P29275+P0DMS8). Put plainly: Selectivity ratio (h2B/hA3). Format: protein assay.
The target of experiment [3] is T1, Adenosine receptor A2a (Homo sapiens, UniProt P29274). Put plainly: Displacement of [3H]SCH-58261 from human Adenosine A2A receptor expressed in HEK293 cells; range 362-445. Type of experiment: cell-based. For orientation: In a radioligand displacement assay an active substance lowers the binding of a labelled ligand.
Experiment [4] deals with T2, Adenosine receptor A2b (Homo sapiens, UniProt P29275).
T2 sequence (P29275 whole entry): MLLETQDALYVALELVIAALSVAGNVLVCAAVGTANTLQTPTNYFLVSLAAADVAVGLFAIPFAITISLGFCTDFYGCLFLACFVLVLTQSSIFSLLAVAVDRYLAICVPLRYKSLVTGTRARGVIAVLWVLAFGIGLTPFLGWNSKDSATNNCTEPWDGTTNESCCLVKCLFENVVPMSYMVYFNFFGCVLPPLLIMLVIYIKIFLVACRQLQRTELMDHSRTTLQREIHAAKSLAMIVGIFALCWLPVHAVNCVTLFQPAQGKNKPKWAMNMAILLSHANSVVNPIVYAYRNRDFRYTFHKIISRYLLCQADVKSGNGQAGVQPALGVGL
Put plainly: Displacement of [3H]DPCPX from human Adenosine A2B receptor expressed in HEK293 cells; range 25-40. Format: cell-based. An outline of the steps: (§1)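 HEK-293 membranes expressing the human receptor were incubated 60 min at 25 °C. Six to eight test concentrations were used. Nonspecific binding was set with NECA. n = 3-6.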

The target in experiment [5] is T3, Adenosine receptor A3 (Homo sapiens, UniProt P0DMS8).
T3 sequence (P0DMS8 whole entry): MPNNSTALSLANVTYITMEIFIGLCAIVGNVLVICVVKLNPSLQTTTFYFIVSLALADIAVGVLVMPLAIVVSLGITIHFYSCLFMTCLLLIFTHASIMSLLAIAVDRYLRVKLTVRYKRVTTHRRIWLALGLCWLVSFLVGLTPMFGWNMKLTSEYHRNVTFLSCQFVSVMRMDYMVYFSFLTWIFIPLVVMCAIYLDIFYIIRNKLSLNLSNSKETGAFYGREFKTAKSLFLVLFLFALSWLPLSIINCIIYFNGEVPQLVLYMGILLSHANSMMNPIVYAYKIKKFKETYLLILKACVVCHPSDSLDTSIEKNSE
The experiment is described as follows: Displacement of [3H]MRE3008-F20 from human Adenosine A3 receptor expressed in HEK cells; range 2.0-3.1. Type of experiment: cell-based, HEK293.

Experiment [6] concerns the target T4, Adenosine receptor A1 (Homo sapiens, UniProt P30542).
T4 sequence (P30542 whole entry): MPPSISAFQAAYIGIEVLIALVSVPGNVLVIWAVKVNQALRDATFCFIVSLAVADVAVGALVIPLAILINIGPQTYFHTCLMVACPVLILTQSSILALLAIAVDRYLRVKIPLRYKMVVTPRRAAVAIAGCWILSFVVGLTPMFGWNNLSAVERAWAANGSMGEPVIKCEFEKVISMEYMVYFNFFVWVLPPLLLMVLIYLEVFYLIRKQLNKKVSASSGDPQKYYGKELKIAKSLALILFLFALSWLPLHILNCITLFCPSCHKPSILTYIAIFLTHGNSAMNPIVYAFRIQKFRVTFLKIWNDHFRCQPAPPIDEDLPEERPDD
The experiment is described as follows: Displacement of [3H]DPCPX from human Adenosine A1 receptor expressed in CHO cells; range 552-676. Format: cell-based. In short, it runs like this:
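Competition binding on membranes of CHO cells stably expressing human A1 receptor, resuspended in 50 mM Tris HCl pH 7.4. Incubation 120 min at 25 °C with 1 nM [3H]DPCPX, 50 µg protein per assay and at least six to eight test concentrations. CHA defined nonspecific binding. Bound ligand separated on glass-fibre filters and counted; n = 3-6.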

The target in experiment [7] is T4, Adenosine receptor A1. The experiment is described as follows: Displacement of [3H]DPCPX from human Adenosine A1 receptor expressed in CHO cells; range 222-400. Format: cell-based. An outline of the steps: (§2)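 Human recombinant A1 receptor in CHO cell membranes, resuspended in 50 mM Tris HCl pH 7.4. Displacement run 120 min at 25 °C with 1 nM [3H]DPCPX, 50 µg protein per assay, and at least six to eight test concentrations. Nonspecific binding defined with CHA. Bound and free separated on glass-fiber filters; filter radioactivity counted. n = 3-6.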

The target of experiment [8] is T1, Adenosine receptor A2a. Put plainly: Displacement of [3H]SCH-58261 from human Adenosine A2A receptor expressed in HEK293 cells; […]. Format: cell-based.
Experiment [9] addresses T3, Adenosine receptor A3. Put plainly: Displacement of [3H]MRE3008-F20 binding at human Adenosine A3 receptor expressed in HEK cells; range 0.82-1.02. Type of experiment: cell-based, HEK293.
The target of experiment [10] is T2, Adenosine receptor A2b. Put plainly: Displacement of [3H]DPCPX from human Adenosine A2B receptor expressed in HEK293 cells; range 88-165. Type of experiment: cell-based. An outline of the steps: (§3)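 Membranes from HEK-293 cells with human recombinant A2B receptor. Incubation 60 min at 25 °C in 50 mM Tris HCl, 10 mM MgCl2, 1 mM EDTA, 0.1 mM benzamidine, pH 7.4, with 2 IU/mL adenosine deaminase and 40 nM [3H]DPCPX. At least six to eight test concentrations. Nonspecific binding defined with NECA. n = 3-6.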

For experiment [11], the target named is T3, Adenosine receptor A3. The experiment is described as follows: biochemical.
Experiment [12] has as its target T4, Adenosine receptor A1. Put plainly: Displacement of [3H]DPCPX from human Adenosine A1 receptor expressed in CHO cells; range 253-401. Type of experiment: cell-based. In short, it runs like this:
as §2

For experiment [13], the target named is T2, Adenosine receptor A2b. Put plainly: Displacement of [3H]-DPCPX from human Adenosine A2B receptor expressed in HEK293 cells; range 107-172. Type of experiment: cell-based. An outline of the steps:
as §1

Experiment [14] concerns the target T1, Adenosine receptor A2a. The experiment is described as follows: Displacement of [3H]SCH-58261 from human Adenosine A2A receptor expressed in HEK293 cells; range 36-70. Format: cell-based.
The target in experiment [15] is T3, Adenosine receptor A3. Put plainly: Displacement of […] from human Adenosine A3 receptor expressed in CHO cells. Type of experiment: cell-based. In short, it runs like this: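 Membranes of CHO cells stably expressing human A3 receptor (50 µg protein/assay), incubated in duplicate with 1 nM [3H]MRE3008-F20 in 50 mM Tris HCl, 10 mM MgCl2 (pH 7.4) and six to eight ligand concentrations, 120 min at 4 °C. Nonspecific binding was set with 1 µM MRE3008-F20. Separation was by GF/B filtration and scintillation counting; n = 3-6.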

Experiment [16] addresses T2, Adenosine receptor A2b. Put plainly: Displacement of [3H]DPCPX binding at human Adenosine A2B receptor expressed in HEK293 cells. Type of experiment: cell-based. An outline of the steps:
as §3

For experiment [17], the target named is T1, Adenosine receptor A2a. The experiment is described as follows: Displacement of [3H]SCH-58261 from human Adenosine A2A receptor expressed in CHO cells. Format: cell-based. In short, it runs like this:
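Membranes from CHO cells expressing the human receptor (50 µg protein) with [3H]SCH58261 and six to eight competitor concentrations. Incubated 60 min at 25 °C. Nonspecific binding was set with NECA.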

The target in experiment [18] is T4, Adenosine receptor A1. Put plainly: Displacement of [3H]DPCPX from human Adenosine A1 receptor expressed in CHO cells. Format: cell-based. In short, it runs like this: as §2
Experiment [19] deals with T2, Adenosine receptor A2b. Put plainly: Displacement of [3H]DPCPX from human Adenosine A2B receptor expressed in HEK293 cells (95% confidence limits). Format: cell-based. An outline of the steps:
as §1

The target in experiment [20] is T3, Adenosine receptor A3. Put plainly: biochemical. The source holds these as a separate data set.

These results are taken from ChEMBL document CHEMBL1136016, “Synthesis, biological activity, and molecular modeling investigation of new pyrazolo[4,3-e]-1,2,4-triazolo[1,5-c]pyrimidine derivatives as human A(3) adenosine receptor antagonists” (J Med Chem, 2002).

T1 sequence (P29274 whole entry): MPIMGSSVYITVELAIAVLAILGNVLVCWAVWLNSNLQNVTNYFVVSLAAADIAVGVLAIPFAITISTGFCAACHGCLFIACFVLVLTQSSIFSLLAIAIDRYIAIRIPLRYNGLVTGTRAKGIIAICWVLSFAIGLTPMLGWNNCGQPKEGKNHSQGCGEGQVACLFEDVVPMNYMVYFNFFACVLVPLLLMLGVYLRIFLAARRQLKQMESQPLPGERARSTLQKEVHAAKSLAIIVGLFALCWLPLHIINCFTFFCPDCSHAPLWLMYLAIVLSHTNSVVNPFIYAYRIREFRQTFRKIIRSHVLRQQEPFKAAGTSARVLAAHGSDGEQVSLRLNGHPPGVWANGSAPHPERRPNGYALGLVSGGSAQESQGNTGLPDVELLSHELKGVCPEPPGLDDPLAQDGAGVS

Consider `O=C(Nc1cccc(Cl)c1)Nc1nc2ccc(Cl)cc2c2nc(-c3ccco3)nn12`, for which the Ratio in experiment [1] turned out to be 54; in [2], 157.
A word on the Ki: it is a dissociation constant, usually derived from enzyme kinetics or from competition with a known ligand. Low values mean a stronger hold on the target, high ones a looser hold on the target. For `CCCn1cc2c(nc(NC(=O)Nc3ccc(Cl)c(Cl)c3)n3nc(-c4ccco4)nc23)n1`, the Ki on Adenosine receptor A2a [3] came to 401 nM; on Adenosine receptor A2b [4] it was 31 nM; at Adenosine receptor A3 [5], 2.5 nM; at Adenosine receptor A1 [6], 611 nM. Further, the Ratio in [1] turned out to be 244; in [2] it was 12.
In the case of `CCn1cc2c(nc(NC(=O)Nc3cccc(Cl)c3)n3nc(-c4ccco4)nc23)n1`, the values for the Ratio in experiment [1] and in experiment [2] were 155 and 93.7, respectively.
As for `CCCCn1cc2c(nc(NC(=O)Nc3ccc(Br)cc3)n3nc(-c4ccco4)nc23)n1`, the Ki is 300 nM on Adenosine receptor A1 [7], 66 nM on Adenosine receptor A2a [8], 0.91 nM at Adenosine receptor A3 [9] and 121 nM at Adenosine receptor A2b [10]. In addition, the Ratio in [1] worked out at 330; in experiment [2] it was 133.
Consider `Cn1cc2c(nc(NC(=O)Nc3cccc(Cl)c3)n3nc(-c4ccco4)nc23)n1`, for which the Ratio in experiment [1] stood at 875; in experiment [2] it was 512.
`CCCCn1cc2c(nc(NC(=O)Nc3ccc(F)cc3)n3nc(-c4ccco4)nc23)n1`: the inhibition constant Ki at Adenosine receptor A3 [11] came out at 0.8 nM; at Adenosine receptor A1 [12] it was 318 nM; on Adenosine receptor A2b [13], 136 nM; on Adenosine receptor A2a [14], 50 nM. Also, the Ratio in [1] came out at 398; in experiment [2], 170.
In the case of `CCCCn1cc2c(nc(NC(=O)Nc3ccc([N+](=O)[O-])cc3)n3nc(-c4ccco4)nc23)n1`, the Ratio in experiment [1] amounted to 1060; in [2] it was 96. Moreover, the Ki on Adenosine receptor A3 [15] turned out to be 0.55 nM; on Adenosine receptor A2b [16], 52 nM; on Adenosine receptor A2a [17], 503 nM; at Adenosine receptor A1 [18], 584 nM.
On to `COc1ccc(NC(=O)Nc2nc3ccc(Cl)cc3c3nc(-c4ccco4)nn23)cc1`, for which the results for the Ratio in experiment [1] and in [2] were 43 and 158, respectively.
The matching figures for `CCCn1cc2c(nc(NC(=O)Nc3cccc(Cl)c3)n3nc(-c4ccco4)nc23)n1`: 33 and 62.6.
As to `CCn1cc2c(nc(NC(=O)Cc3ccccc3)n3nc(-c4ccco4)nc23)n1`, the Ki was 161 nM on Adenosine receptor A2b [19], 335 nM on Adenosine receptor A2a [17], 1.03 nM at Adenosine receptor A3 [20] and 714 nM on Adenosine receptor A1 [18]. In addition, the Ratio in experiment [1] turned out to be 693; in experiment [2] it was 156.
